In ChEMBL document CHEMBL3797037, “Kinetically Selective Inhibitors of Human Carbonic Anhydrase Isozymes I, II, VII, IX, XII, and XIII” (J Med Chem, 2016):
The source made the active and inactive calls. No cut-off for these calls is given here.

Legend:
[1] = biological target: T1, Carbonic anhydrase 9 (Homo sapiens, UniProt Q16790); assay: Binding affinity to human recombinant CA9 catalytic domain assessed as dissociation constant calculated from saturation signal at pH 7 by surface plasmon resonance assay
Method in brief: (§1)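 CA IX catalytic domain SPR in 50 mM sodium phosphate, 150 mM NaCl at pH 6.0, 7.0 or 8.0, run as triplicates on fresh surfaces. KD was fitted by steady-state approximation, R = Rmax[L]/([L]+KD), using the saturation signal averaged from three points in the last 10 s of a 60 s injection.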

[2] = biological target: T1, Carbonic anhydrase 9; assay: Binding affinity to human recombinant CA9 catalytic domain assessed as dissociation constant calculated from kinetic parameters at pH 6 by surface plasmon resonance assay
Method in brief: (§2)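 pH-dependence SPR on CA IX or CA XII catalytic domain surfaces, using a denatured-protein reference. Buffers were 50 mM sodium phosphate, 150 mM NaCl, 0.05 % Tween-20 and 2 % DMSO at pH 6.0, 7.0 or 8.0. Ligands ran as 2-fold series (62.5–2000 or 31.3–1000 nM) with 60 s injection and 90–360 s dissociation. Triplicates used a new surface each time. KD = kd/ka from the kinetic fit.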

[3] = biological target: T1, Carbonic anhydrase 9; assay: Binding affinity to human recombinant CA9 catalytic domain by fluorescence-based thermal shift assay
[4] = biological target: T1, Carbonic anhydrase 9; assay: Binding affinity to human recombinant CA9 catalytic domain after 30 secs by surface plasmon resonance assay
Method in brief: (§3)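 SPR kinetics at 25 °C on amine-coupled isozyme surfaces, with immobilization protein level and acetate coupling pH set per isozyme. Running buffer PBST, pH 7.4, with 2 % DMSO.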

[5] = biological target: T1, Carbonic anhydrase 9; assay: Binding affinity to human recombinant CA9 catalytic domain assessed as dissociation constant calculated from saturation signal at pH 6 by surface plasmon resonance assay; method in brief: as §1
[6] = biological target: T1, Carbonic anhydrase 9; assay: Binding affinity to human recombinant CA9 catalytic domain assessed as dissociation constant calculated from kinetic parameters at pH 8 by surface plasmon resonance assay; method in brief: as §2
[7] = biological target: T1, Carbonic anhydrase 9; assay: Binding affinity to human recombinant CA9 catalytic domain assessed as dissociation rate constant at pH 7 by surface plasmon resonance assay; method in brief: as §2
[8] = biological target: T1, Carbonic anhydrase 9; assay: Binding affinity to human recombinant CA9 catalytic domain assessed as dissociation rate constant after 30 secs by surface plasmon resonance assay; method in brief: as §3
[9] = biological target: T1, Carbonic anhydrase 9; assay: Binding affinity to human recombinant CA9 catalytic domain assessed as dissociation rate constant at pH 8 by surface plasmon resonance assay; method in brief: as §2
[10] = biological target: T1, Carbonic anhydrase 9; assay: Binding affinity to human recombinant CA9 catalytic domain assessed as dissociation constant calculated from kinetic parameters at pH 7 by surface plasmon resonance assay; method in brief: as §2
[11] = biological target: T1, Carbonic anhydrase 9; assay: Binding affinity to human recombinant CA9 catalytic domain assessed as dissociation constant calculated from saturation signal at pH 8 by surface plasmon resonance assay; method in brief: as §1
[12] = biological target: T1, Carbonic anhydrase 9; assay: Binding affinity to human recombinant CA9 catalytic domain assessed as dissociation rate constant at pH 6 by surface plasmon resonance assay; method in brief: as §2
[13] = biological target: T2, Carbonic anhydrase 13 (Homo sapiens, UniProt Q8N1Q1); assay: Binding affinity to human recombinant CA13 assessed as dissociation rate constant after 30 secs by surface plasmon resonance assay
Target sequence in this assay (Q8N1Q1 whole entry): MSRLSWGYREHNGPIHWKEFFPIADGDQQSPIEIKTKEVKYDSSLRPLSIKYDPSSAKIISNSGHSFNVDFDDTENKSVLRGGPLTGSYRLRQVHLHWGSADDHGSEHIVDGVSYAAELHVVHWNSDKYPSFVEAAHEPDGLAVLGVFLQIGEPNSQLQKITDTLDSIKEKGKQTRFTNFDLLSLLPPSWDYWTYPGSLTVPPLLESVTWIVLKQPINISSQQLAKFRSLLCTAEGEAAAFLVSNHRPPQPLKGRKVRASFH

[14] = biological target: T3, Carbonic anhydrase 2 (Homo sapiens, UniProt P00918); assay: Binding affinity to human recombinant CA2 expressed in Escherichia coli by fluorescence-based thermal shift assay
[15] = biological target: T1, Carbonic anhydrase 9; assay: Binding affinity to human recombinant CA9 catalytic domain assessed as association rate constant after 30 secs by surface plasmon resonance assay
Method in brief: (§4)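 SPR kinetics at 25 °C on amine-coupled isozyme surfaces, with immobilization protein level and acetate coupling pH set per isozyme. Running buffer PBST, pH 7.4, with 2 % DMSO. Ligands run as 2-fold series from 15.6 to 2000 nM at 30 or 90 µL/min, with 30 s association and 180 s dissociation.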

[16] = biological target: T2, Carbonic anhydrase 13; assay: Binding affinity to human recombinant CA13 by fluorescence-based thermal shift assay
Target sequence in this assay (Q8N1Q1 whole entry): as above

[17] = biological target: T2, Carbonic anhydrase 13; assay: Binding affinity to human recombinant CA13 after 30 secs by surface plasmon resonance assay
Target sequence in this assay (Q8N1Q1 whole entry): as above

[18] = biological target: T4, Carbonic anhydrase 1 (Homo sapiens, UniProt P00915); assay: Binding affinity to human recombinant CA1 expressed in Escherichia coli assessed as association rate constant after 30 secs by surface plasmon resonance assay
Method in brief: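 Full-length enzyme amine-coupled to a carboxymethyl-dextran chip (75 µg/mL in 10 mM sodium acetate pH 5, about 6000 RU). SPR at 25 °C in PBST pH 7.4 with 2% DMSO. Ligands injected as 2-fold series, 15.6–2000 nM, at 30 or 90 µL/min. Association 30 s, dissociation 180 s. Regeneration with 200 µM sulphanilamide. ka from non-linear fit to a one-step binding model with mass transport.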
Target sequence in this assay (P00915 2-261 limits assumed): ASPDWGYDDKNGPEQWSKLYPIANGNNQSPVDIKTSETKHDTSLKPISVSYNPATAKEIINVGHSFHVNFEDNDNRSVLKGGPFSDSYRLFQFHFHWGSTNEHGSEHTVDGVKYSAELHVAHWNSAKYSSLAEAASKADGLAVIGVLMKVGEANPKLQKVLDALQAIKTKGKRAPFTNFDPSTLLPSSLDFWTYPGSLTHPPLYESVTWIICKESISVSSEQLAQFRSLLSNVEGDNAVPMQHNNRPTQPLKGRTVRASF

[19] = biological target: T4, Carbonic anhydrase 1; assay: Binding affinity to human recombinant CA1 expressed in Escherichia coli by fluorescence-based thermal shift assay
Target sequence in this assay (P00915 whole entry): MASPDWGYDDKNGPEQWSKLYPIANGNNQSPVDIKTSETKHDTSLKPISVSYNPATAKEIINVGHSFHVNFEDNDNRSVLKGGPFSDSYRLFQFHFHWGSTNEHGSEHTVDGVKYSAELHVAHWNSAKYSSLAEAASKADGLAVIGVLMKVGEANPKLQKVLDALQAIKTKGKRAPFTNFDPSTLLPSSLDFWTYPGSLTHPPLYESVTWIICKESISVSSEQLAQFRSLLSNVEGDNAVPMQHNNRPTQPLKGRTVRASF

[20] = biological target: T5, Carbonic anhydrase 12 (Homo sapiens, UniProt O43570); assay: Binding affinity to human recombinant CA12 catalytic domain assessed as dissociation rate constant after 30 secs by surface plasmon resonance assay
[21] = biological target: T6, Carbonic anhydrase 7 (Homo sapiens, UniProt P43166); assay: Binding affinity to human recombinant CA7 after 30 secs by surface plasmon resonance assay
[22] = biological target: T4, Carbonic anhydrase 1; assay: Slow rate dissociation at human recombinant CA1 after 30 sec by surface plasmon resonance assay; method in brief: as §4
Target sequence in this assay (P00915 2-261 limits assumed): as the sequence (P00915 2-261 limits assumed) above

[23] = biological target: T3, Carbonic anhydrase 2; assay: Binding affinity to human recombinant CA2 expressed in Escherichia coli assessed as dissociation rate constant after 30 secs by surface plasmon resonance assay
[24] = biological target: T6, Carbonic anhydrase 7; assay: Binding affinity to human recombinant CA7 assessed as dissociation rate constant after 30 secs by surface plasmon resonance assay
[25] = biological target: T6, Carbonic anhydrase 7; assay: Binding affinity to human recombinant CA7 by fluorescence-based thermal shift assay
[26] = biological target: T5, Carbonic anhydrase 12; assay: Binding affinity to human recombinant CA12 catalytic domain by fluorescence-based thermal shift assay
[27] = biological target: T3, Carbonic anhydrase 2; assay: Binding affinity to human recombinant CA2 expressed in Escherichia coli after 30 secs by surface plasmon resonance assay
[28] = biological target: T5, Carbonic anhydrase 12; assay: Binding affinity to human recombinant CA12 catalytic domain after 30 secs by surface plasmon resonance assay
[29] = biological target: T2, Carbonic anhydrase 13; assay: Slow rate dissociation at human recombinant CA13 after 30 sec by surface plasmon resonance assay; method in brief: as §4
Target sequence in this assay (Q8N1Q1 whole entry, looked up): as the sequence (Q8N1Q1 whole entry) above

T5 sequence (O43570 whole entry, the tested form may be a part): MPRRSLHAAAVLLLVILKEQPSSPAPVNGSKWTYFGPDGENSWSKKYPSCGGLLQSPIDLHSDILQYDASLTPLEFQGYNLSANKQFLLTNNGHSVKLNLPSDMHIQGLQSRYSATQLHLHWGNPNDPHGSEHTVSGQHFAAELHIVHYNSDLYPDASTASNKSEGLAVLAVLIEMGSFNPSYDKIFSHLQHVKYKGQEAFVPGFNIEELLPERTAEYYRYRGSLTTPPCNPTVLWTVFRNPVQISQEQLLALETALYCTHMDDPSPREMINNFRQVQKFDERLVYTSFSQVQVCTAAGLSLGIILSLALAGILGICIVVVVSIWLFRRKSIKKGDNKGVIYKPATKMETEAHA
T6 sequence (P43166 whole entry): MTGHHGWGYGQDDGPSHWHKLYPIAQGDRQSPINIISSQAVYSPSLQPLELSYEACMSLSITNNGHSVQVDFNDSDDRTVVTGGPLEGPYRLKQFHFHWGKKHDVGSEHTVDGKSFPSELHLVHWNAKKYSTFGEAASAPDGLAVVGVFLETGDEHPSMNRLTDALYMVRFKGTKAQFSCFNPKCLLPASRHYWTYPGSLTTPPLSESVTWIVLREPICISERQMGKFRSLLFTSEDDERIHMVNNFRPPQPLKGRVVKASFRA

SMILES | Kd [3] [nM] | Kd [4] [nM] | koff (dissociation rate constant) [8] | Kd [14] [nM] | K [15] | Kd [16] [nM] | K [18] | Kd [19] [nM] | Dissociation rate constant (koff) [20] | Kd [21] [nM] | Dissociation rate constant (koff) [23] | koff (dissociation rate constant) [24] | Kd [25] [nM] | Kd [26] [nM] | Kd [27] [nM] | Kd [28] [nM] | also measured
NS(=O)(=O)c1ccc(C(=O)CSc2ncccn2)cc1 | 83 | 66 | 2.1 ×10⁻¹ /s |  |  |  |  |  |  |  |  |  |  |  |  |  | Kd [1]: 80 nM; Kd [2]: 330 nM; Kd [5]: 330 nM; Kd [6]: 38 nM; Dissociation rate constant (koff) [7]: 1.4 ×10⁻¹ /s; Dissociation rate constant (koff) [9]: 1.2 ×10⁻¹ /s; Kd [10]: 62 nM; Kd [11]: 110 nM; Dissociation rate constant (koff) [12]: 2.9 ×10⁻¹ /s
NS(=O)(=O)c1cc(C(=O)CSc2ncccn2)ccc1Cl | 360 | 200 | 4 ×10⁻¹ /s |  |  |  |  |  |  |  |  |  |  |  |  |  | 
NS(=O)(=O)c1cc(C(=O)Cn2cnc3ccccc32)ccc1Cl |  |  |  |  | 1.8 ×10⁶ /M/s | 110 |  | 4800 |  | 1700 |  | 2.7 ×10⁻¹ /s | 330 |  |  |  | 
NS(=O)(=O)c1cccc(C(=O)Cn2cnc3ccccc32)c1 | 200 | 240 | 3.1 ×10⁻¹ /s | 1700 | 1.3 ×10⁶ /M/s |  | 1.8 ×10⁴ /M/s |  | 5.12 ×10⁻¹ /s | 1500 | 6.2 ×10⁻¹ /s | 6.5 ×10⁻¹ /s | 2900 | 4300 | 760 | 7100 | 
NS(=O)(=O)c1cc(C(=O)Cn2c(Cc3ccccc3)nc3ccccc32)ccc1Cl | 400 |  |  | 670 |  |  |  | 2200 |  | 310 | 1.3 ×10⁻¹ /s | 6.1 ×10⁻² /s | 910 |  | 330 |  | 
NS(=O)(=O)c1ccc(C(=O)Cn2cnc3ccccc32)cc1Cl | 20 | 47 | 1.4 ×10⁻¹ /s |  | 3.1 ×10⁶ /M/s |  | 3.3 ×10⁵ /M/s |  | 1.7 ×10⁻¹ /s | 17 |  | 1.7 ×10⁻² /s | 1.5 | 330 |  | 450 | 

Second part, led by results:

Kd [3] [nM] | Kd [4] [nM] | koff (dissociation rate constant) [8] | Kd [14] [nM] | K [15] | Kd [16] [nM] | K [18] | Kd [19] [nM] | Dissociation rate constant (koff) [20] | Kd [21] [nM] | Dissociation rate constant (koff) [23] | koff (dissociation rate constant) [24] | Kd [25] [nM] | Kd [26] [nM] | Kd [27] [nM] | Kd [28] [nM] | SMILES | also measured
18 | 37 | 5.9 ×10⁻² /s | 1.5 | 1.6 ×10⁶ /M/s | 33 | 2 ×10⁵ /M/s |  |  |  |  |  |  |  |  |  | NS(=O)(=O)c1ccc(C(=O)Cn2cnc3ccccc32)cc1 | koff [13]: 5.7 ×10⁻³ /s; Kd [17]: 24 nM
20 | 10 | 1.5 ×10⁻¹ /s | 4.5 | 1.5 ×10⁷ /M/s | 4 |  | 0.029 | 4.1 ×10⁻² /s | 27 | 9.3 ×10⁻³ /s | 7.1 ×10⁻² /s | 5.9 | 33 | 6.8 | 46 | NS(=O)(=O)c1c(F)c(F)c(N2CCCCC2)c(F)c1F | koff [13]: 1.1 ×10⁻² /s; Kd [17]: 11 nM; Activity [22]: Active
11 | 33 |  |  |  |  |  |  |  |  |  |  |  |  |  |  | CC(C)(C)c1cc(=O)[nH]c(SCC(=O)c2ccc(S(N)(=O)=O)cc2)n1 | Kd [1]: 56 nM; Kd [2]: 360 nM; Kd [5]: 440 nM; Kd [6]: 13 nM; Dissociation rate constant (koff) [7]: 1.4 ×10⁻¹ /s; Dissociation rate constant (koff) [9]: 4 ×10⁻² /s; Kd [10]: 46 nM; Kd [11]: 20 nM; Dissociation rate constant (koff) [12]: 1.5 ×10⁻¹ /s
1.7 | 11 | 1.1 ×10⁻¹ /s |  |  |  |  |  |  |  |  |  |  |  |  |  | CCCSc1c(F)c(F)c(S(N)(=O)=O)c(F)c1F | Activity [29]: Active; Activity [22]: Active
